2 compounds from ChEMBL document CHEMBL3124932, “Design, synthesis and evaluation of genistein-O-alkylbenzylamines as potential multifunctional agents for the treatment of Alzheimer's disease” (Eur J Med Chem, 2014) can be followed below.

Each structure is given as a SMILES string.

The target in test [1] is Butyrylcholinesterase (Rattus norvegicus) (UniProt Q9JKC1). Briefly: Inhibition of rat serum BuChE using butyrylthiocholine iodide as substrate at 50 uM after 15 mins by Ellman's method. The gist of the method:
(§1)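 Modified Ellman assay in phosphate buffer pH 7.4. Enzyme sources: AChE from 5% rat cortex homogenate, preincubated 5 min with iso-OMPA to block BuChE; BuChE from 25% rat serum. Substrates were acetylthiocholine or butyrylthiocholine iodide. Compounds incubated 15 min at 37 °C, then DTNB added; A405 read. IC50 derived; triplicate, 3 independent experiments; "no active" means under 5% inhibition at 50 µM.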

For test [2], the target named is T1, Acetylcholinesterase (Rattus norvegicus) (UniProt P37136).
T1 sequence (whole entry): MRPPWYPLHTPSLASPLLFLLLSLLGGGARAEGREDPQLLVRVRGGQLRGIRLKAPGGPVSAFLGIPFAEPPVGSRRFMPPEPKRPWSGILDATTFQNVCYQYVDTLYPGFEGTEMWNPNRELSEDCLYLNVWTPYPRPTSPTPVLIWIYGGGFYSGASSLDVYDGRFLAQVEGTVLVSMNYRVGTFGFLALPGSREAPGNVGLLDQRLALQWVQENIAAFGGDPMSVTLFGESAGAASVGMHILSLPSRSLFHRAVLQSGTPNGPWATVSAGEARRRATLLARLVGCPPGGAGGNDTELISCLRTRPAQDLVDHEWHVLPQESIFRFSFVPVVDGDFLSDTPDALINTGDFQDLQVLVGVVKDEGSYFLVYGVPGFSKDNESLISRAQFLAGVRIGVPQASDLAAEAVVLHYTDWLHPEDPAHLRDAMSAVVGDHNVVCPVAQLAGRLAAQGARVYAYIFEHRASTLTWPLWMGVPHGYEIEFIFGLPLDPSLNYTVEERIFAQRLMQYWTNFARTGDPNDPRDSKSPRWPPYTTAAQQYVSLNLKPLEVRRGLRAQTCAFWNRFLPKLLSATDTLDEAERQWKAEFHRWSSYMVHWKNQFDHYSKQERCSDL
Description: Inhibition of rat cortex homogenate AchE using acetylthiocholine iodide as substrate at 50 uM after 15 mins by Ellman's method. In outline:
as §1
Background: Ellman's reagent forms a yellow product with free thiols.

The target in test [3] is Acetylcholinesterase (Electrophorus electricus) (UniProt O42275). Briefly: Inhibition of electric eel AchE using acetylthiocholine iodide as substrate at 50 uM after 15 mins by Ellman's method. The gist of the method: (§2)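 Modified Ellman assay with purified eel or human erythrocyte AChE (0.05 U/mL final) in phosphate buffer pH 8.0. Compound and enzyme incubated 15 min at 37 °C with acetylthiocholine iodide, then DTNB added; absorbance read at 412 nm. IC50 is the concentration giving 50% inhibition. Assays in triplicate, 3 independent experiments; "no active" means under 5% inhibition at 50 µM.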

Test [4] is described as follows: Antioxidant activity assessed as trolox equivalent of APPH-induced radical scavenging activity at 1 to 10 uM preincubated for 15 mins followed by AAPH challenge measured every minute for 90 minutes by ORAC fluorescence assay. Format: functional. The gist of the method:
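ORAC-FL in phosphate buffer pH 7.4. Samples (1–10 µM) preincubated with fluorescein (150 nM final) 15 min at 37 °C, then AAPH (12 mM final) added. Fluorescence (ex 485/em 535 nm) read each minute for 90 min. Net AUC over blank converted to Trolox equivalents using a 1–8 µM Trolox curve. Duplicates, at least 3 independent assays.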

Test [5] addresses T2, Acetylcholinesterase (Homo sapiens, UniProt P22303). Briefly: Inhibition of human erythrocytes AchE using acetylthiocholine iodide as substrate at 50 uM after 15 mins by Ellman's method. The gist of the method:
as §2

Test [6] addresses T3, Acetylcholinesterase (Electrophorus electricus, UniProt O42275). Briefly: Mixed-type inhibition of electric eel AchE using acetylthiocholine as substrate after 15 mins by Lineweaver-Burk plot analysis. In outline: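 Purified eel AChE in 0.1 M phosphate pH 8.0 with DTNB. Three inhibitor concentrations preincubated with enzyme 15 min at 37 °C, then acetylthiocholine added at varied concentrations. Hydrolysis followed at 412 nm, with no-inhibitor controls. Lineweaver-Burk plots fitted by weighted least squares; slopes replotted against inhibitor concentration, Ki taken as the negative x-intercept.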

Test [7] deals with Amyloid-beta precursor protein (Homo sapiens) (UniProt P05067). Briefly: Inhibition of self-induced amyloid beta (1 to 42) (unknown origin) aggregation after 24 hrs by thioflavin T fluorescence method. The gist of the method:
(§3)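 HFIP-pretreated Aβ1-42 (25 µM final) incubated with compound (10–50 µM) in 50 mM phosphate pH 7.4 for 24 h at 37 °C, wells sealed. ThT in glycine-NaOH pH 8.5 added; fluorescence ex 446/em 490 nm. DMSO 12.5% final. Percent inhibition relative to peptide without inhibitor; triplicate, mean of 3 independent experiments.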

For test [8], the system named is Mus musculus. Briefly: Cognition enhancing effect against scopolamine-induced memory deficit in po dosed Kunming mouse assessed as increase in latency time administered 1 hr before training followed by scopolamine challenge for 7 days measured after 24 hrs by step-down passive avoidance test. Format: functional, organism-based. In outline:
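Kunming mice, six weeks old, 18–22 g, either sex, n=10 per group. Oral dosing at 2, 6, 18 or 3, 9, 27 mg/kg in vegetable oil, 1 h before training; vehicle as negative control. Scopolamine (3 mg/kg i.p., in saline) given 30 min later. Behavioural testing after 7 days of treatment. Step-down training used a 0.5 mA, 2 s foot shock. Latency measured 24 h later, cut-off 300 s; mean ± SEM.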

Test [9] deals with T3, Acetylcholinesterase. Description: Inhibition of electric eel AchE using acetylthiocholine iodide as substrate after 15 mins by Ellman's method.
Test [10] deals with Amyloid-beta precursor protein (Homo sapiens) (UniProt P05067). Briefly: Inhibition of Cu2+-induced amyloid beta (1 to 42) (unknown origin) aggregation at 25 uM after 24 hrs by thioflavin T fluorescence method. In outline: (§4)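 Aβ1-42 (25 µM final, HFIP-pretreated) with an equimolar amount of Cu2+ (25 µM) in HEPES pH 6.6 with 150 mM NaCl. Incubated with or without compound (10–35 µM final) 24 h at 37 °C. ThT in glycine-NaOH pH 8.5 added, fluorescence ex 446/em 490 nm. DMSO 12.5% final. Percent inhibition relative to no-inhibitor wells; triplicate, mean of 3 independent experiments.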

The target of test [11] is T2, Acetylcholinesterase. Briefly: Inhibition of human erythrocytes AchE using acetylthiocholine iodide as substrate after 15 mins by Ellman's method.
The target of test [12] is Amyloid-beta precursor protein (Homo sapiens) (UniProt P05067). Description: Inhibition of Cu2+-induced amyloid beta (1 to 42) (unknown origin) aggregation after 24 hrs by thioflavin T fluorescence method. In outline:
as §4

Test [13] shares this target. Description: Induction of amyloid beta (1 to 42) (unknown origin) disaggregation assessed as reduction of Cu2+-induced amyloid beta fibril formation at 25 uM after 24 hrs by thioflavin T fluorescence method. Set-up: scale not given: the % may be the effect or the level left. The gist of the method: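 Aβ1-42 (25 µM final, HFIP-pretreated) and Cu2+ (25 µM) in HEPES pH 6.6 with 150 mM NaCl, incubated 24 h at 37 °C. Test compound (25 µM final) then added for a further 24 h at 37 °C, wells sealed. Read by ThT in glycine-NaOH pH 8.5 (ex 446/em 490 nm). DMSO 12.5% final; triplicate.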

For test [14] the target is unchanged. Briefly: Inhibition of self-induced amyloid beta (1 to 42) (unknown origin) aggregation at 25 uM after 24 hrs by thioflavin T fluorescence method. In outline:
as §3

The target in test [15] is T4, Acetylcholinesterase (Rattus norvegicus, UniProt P37136).
T4 sequence (P37136 whole entry): T1 sequence (whole entry)
Description: Inhibition of rat cortex homogenate AchE using acetylthiocholine iodide as substrate after 15 mins by Ellman's method.

Sequence of Amyloid-beta precursor protein (Homo sapiens) (P05067 whole entry): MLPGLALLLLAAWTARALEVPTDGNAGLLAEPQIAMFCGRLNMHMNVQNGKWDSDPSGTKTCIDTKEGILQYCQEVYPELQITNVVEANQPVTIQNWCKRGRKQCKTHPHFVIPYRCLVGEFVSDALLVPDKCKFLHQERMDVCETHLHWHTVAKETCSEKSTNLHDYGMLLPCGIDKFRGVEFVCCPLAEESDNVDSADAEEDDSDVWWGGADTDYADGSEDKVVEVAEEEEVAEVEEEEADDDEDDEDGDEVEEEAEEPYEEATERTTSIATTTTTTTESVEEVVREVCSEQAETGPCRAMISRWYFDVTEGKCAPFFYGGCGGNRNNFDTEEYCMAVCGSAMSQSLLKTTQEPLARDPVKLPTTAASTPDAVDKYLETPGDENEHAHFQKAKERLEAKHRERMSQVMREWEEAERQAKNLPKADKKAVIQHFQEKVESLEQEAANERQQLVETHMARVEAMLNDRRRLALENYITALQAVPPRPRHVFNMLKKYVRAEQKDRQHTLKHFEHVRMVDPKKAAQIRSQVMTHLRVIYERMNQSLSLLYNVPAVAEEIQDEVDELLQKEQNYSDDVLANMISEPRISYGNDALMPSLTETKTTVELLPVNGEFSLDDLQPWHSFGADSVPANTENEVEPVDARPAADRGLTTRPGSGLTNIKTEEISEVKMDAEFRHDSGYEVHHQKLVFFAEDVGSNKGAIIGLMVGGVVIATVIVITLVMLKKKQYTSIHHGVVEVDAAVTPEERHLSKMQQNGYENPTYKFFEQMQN
T3 sequence (O42275 whole entry): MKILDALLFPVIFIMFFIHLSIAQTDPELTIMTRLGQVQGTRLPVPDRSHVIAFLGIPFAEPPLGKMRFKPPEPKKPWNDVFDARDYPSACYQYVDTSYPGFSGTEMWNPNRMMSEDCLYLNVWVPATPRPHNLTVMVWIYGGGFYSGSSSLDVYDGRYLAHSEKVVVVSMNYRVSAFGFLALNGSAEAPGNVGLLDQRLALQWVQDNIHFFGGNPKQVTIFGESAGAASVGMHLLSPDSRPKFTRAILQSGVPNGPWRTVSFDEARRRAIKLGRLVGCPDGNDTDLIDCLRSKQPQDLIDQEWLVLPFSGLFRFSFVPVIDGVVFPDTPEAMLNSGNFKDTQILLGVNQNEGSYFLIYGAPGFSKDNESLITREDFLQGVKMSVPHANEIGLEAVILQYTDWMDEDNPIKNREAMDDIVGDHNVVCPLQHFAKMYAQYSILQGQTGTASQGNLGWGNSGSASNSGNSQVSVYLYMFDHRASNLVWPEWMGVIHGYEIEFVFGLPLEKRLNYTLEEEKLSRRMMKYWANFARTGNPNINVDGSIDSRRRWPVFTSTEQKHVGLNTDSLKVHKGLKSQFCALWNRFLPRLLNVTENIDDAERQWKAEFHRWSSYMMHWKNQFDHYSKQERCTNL
Sequence of Butyrylcholinesterase (Rattus norvegicus) (Q9JKC1 as listed by the source): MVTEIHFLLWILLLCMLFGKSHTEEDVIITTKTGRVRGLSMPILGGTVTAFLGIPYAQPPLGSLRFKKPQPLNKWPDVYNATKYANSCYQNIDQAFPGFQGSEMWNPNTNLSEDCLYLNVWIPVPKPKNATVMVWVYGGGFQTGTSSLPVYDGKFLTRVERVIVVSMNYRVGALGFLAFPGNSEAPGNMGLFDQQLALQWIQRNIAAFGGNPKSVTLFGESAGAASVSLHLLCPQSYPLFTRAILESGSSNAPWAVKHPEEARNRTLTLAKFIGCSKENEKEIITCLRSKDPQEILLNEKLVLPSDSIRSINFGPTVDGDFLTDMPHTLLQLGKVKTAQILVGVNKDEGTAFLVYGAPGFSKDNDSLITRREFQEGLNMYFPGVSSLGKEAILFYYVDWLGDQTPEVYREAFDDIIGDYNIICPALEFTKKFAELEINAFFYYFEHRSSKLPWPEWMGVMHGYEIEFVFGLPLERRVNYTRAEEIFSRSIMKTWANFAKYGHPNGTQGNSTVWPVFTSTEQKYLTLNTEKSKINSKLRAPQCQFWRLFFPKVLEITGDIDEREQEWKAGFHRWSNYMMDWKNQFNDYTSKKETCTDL
T2 sequence (P22303 whole entry): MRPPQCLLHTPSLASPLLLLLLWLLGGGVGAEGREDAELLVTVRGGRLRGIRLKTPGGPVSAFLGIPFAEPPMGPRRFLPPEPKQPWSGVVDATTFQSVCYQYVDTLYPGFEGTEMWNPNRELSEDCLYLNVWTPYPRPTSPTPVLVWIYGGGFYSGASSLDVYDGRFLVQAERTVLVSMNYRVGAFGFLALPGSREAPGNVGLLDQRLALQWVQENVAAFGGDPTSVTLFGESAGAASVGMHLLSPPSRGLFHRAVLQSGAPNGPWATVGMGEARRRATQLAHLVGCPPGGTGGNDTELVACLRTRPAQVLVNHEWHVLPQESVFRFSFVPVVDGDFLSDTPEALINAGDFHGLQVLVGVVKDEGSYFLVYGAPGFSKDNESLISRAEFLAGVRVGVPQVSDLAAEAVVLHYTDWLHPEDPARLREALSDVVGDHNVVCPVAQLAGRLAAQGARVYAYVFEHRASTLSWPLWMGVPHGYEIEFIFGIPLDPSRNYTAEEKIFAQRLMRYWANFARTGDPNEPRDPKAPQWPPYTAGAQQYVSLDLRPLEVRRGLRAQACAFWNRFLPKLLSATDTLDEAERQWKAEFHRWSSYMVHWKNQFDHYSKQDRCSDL
Sequence of Acetylcholinesterase (Electrophorus electricus) (O42275 24-633 limits assumed): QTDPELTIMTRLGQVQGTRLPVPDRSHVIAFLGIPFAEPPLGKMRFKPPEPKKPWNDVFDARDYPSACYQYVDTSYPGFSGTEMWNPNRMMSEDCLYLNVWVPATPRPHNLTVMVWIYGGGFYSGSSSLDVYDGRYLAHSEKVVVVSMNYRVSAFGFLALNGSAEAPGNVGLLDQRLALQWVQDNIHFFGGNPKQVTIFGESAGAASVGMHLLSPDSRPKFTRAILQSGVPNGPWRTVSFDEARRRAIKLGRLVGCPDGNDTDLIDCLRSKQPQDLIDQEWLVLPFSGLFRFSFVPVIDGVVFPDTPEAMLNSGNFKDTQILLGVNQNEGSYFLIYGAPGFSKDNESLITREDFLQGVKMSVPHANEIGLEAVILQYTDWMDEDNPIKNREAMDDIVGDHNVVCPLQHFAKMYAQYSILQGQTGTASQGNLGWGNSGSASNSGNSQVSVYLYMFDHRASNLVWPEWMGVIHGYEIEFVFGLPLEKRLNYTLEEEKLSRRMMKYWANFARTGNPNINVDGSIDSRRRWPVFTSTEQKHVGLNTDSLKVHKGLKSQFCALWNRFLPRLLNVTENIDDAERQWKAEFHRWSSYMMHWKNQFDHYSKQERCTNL

Take `O=c1c(-c2ccc(O)cc2)coc2cc(O)cc(O)c12`: the inhibition in test [1], in test [2], in test [3] and in [5] was under 5% in each case. The Activity in test [4] stood at 5.
Consider `CCN(CCCCOc1ccc(-c2coc3cc(OCCCCN(CC)Cc4ccccc4OC)cc(O)c3c2=O)cc1)Cc1ccccc1OC`, for which the inhibition in [1] is 20%; in test [7], “Dose-dependent effect”; in test [10], 77.8%; in test [12], “Dose-dependent effect”; in [14], 35%. The affinity in test [6] corresponds to a Ki of 140 nM. The Activity in test [4] is 0.3; in [8] it was “Dose-dependent effect”; in test [13], 72.1%. For the same compound, the IC50 in [9] was found to be 140 nM; in test [11], 350 nM; in test [15] it was 90 nM.

A word on the inhibition: it is the percentage by which the read-out fell short of the control. As a reminder, the Ki is a dissociation constant, usually derived from enzyme kinetics or from competition with a known ligand. As usually defined, the IC50 is the point on the concentration scale where inhibition reaches its midpoint.
